# Test results as given in ChEMBL document CHEMBL1926565, “Synthesis, antiproliferative activities and telomerase inhibition evaluation of novel asymmetrical 1,2-disubstituted amidoanthraquinone derivatives” (Eur J Med Chem, 2012).
# The source made the active and inactive calls. The calls are words filed in the database; no cut-off is given here.
# Assays:
# [1] = molecular target: Telomerase reverse transcriptase (Homo sapiens) (UniProt O14746); assay: Residual activity of human TERT in H1299 cells at 10 uM after 24 hrs by SEAP reporter gene assay
# Sequence of Telomerase reverse transcriptase (Homo sapiens) (O14746 whole entry): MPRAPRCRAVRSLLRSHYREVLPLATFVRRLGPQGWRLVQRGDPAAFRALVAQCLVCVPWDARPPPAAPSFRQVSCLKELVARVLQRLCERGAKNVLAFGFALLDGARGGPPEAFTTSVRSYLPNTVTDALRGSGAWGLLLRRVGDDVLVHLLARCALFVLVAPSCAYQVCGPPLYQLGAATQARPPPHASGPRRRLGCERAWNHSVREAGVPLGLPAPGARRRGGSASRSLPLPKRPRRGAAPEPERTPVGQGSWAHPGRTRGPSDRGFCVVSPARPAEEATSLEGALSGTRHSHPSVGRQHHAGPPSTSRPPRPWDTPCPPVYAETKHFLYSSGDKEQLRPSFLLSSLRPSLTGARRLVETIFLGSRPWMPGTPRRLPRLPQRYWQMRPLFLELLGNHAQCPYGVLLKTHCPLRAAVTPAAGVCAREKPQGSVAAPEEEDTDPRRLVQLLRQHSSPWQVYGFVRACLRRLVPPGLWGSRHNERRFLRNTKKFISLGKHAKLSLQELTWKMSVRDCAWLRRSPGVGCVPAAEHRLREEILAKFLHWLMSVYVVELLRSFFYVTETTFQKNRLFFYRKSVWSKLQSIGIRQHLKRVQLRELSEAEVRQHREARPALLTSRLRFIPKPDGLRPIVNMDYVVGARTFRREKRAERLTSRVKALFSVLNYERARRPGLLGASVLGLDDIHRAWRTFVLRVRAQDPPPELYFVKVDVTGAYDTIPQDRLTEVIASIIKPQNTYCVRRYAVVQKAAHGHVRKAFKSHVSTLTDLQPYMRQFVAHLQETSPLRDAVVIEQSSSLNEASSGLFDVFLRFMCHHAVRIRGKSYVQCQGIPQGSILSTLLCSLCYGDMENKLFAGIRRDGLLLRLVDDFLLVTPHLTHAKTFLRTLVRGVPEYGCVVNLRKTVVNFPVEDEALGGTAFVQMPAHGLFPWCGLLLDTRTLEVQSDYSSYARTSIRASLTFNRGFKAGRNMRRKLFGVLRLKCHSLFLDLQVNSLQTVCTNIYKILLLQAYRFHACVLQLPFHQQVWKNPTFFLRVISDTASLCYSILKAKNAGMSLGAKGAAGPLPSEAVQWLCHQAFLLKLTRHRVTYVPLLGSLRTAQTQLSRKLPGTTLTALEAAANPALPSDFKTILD
# [2] = Growth of human H1299 cells at 100 uM 48 hrs by MTT assay; details: NCI-H1299, 48 h
# [3] = molecular target: Telomerase reverse transcriptase (Homo sapiens) (UniProt O14746); assay: Residual activity of human TERT in H1299 cells at 100 uM after 24 hrs by SEAP reporter gene assay
# [4] = molecular target: Telomerase reverse transcriptase (Homo sapiens) (UniProt O14746); assay: Residual activity of human TERT in H1299 cells at 1 uM after 24 hrs by SEAP reporter gene assay
# [5] = molecular target: Telomerase reverse transcriptase (Homo sapiens) (UniProt O14746); assay: Inhibition of telomerase activity in human H1299 cell free extract at 10 uM by modified TRAP assay
# How it was run: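 TRAP assay using total cell lysate from H1299 lung cancer cells as the telomerase source, with protein measured against BSA standards. Compounds tested at 10 µM. Controls were lysate without inhibitor (positive) and RNase A-treated extract without inhibitor (negative).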
# PC-3 = assay: Cytotoxicity against human PC3 cells after 48 hrs by SRB assay; format: functional, cell-based; details: PC-3, 48 h
# How it was run: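 PC-3 cells grown in RPMI1640 with 10% FBS at 37 °C, 5% CO₂. Seeded in medium with 5% FBS; after 24 h, one plate fixed with 10% TCA as T₀. Compound or 0.1% DMSO vehicle added for 48 h, then TCA fixation and 0.4% SRB in 1% acetic acid. Dye solubilized in 10 mM Trizma base, absorbance read at 515 nm. IC50 is the concentration giving 50% reduction of the protein gain in controls.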
# [6] = Growth of human H1299 cells at 1 uM after 48 hrs by MTT assay; details: NCI-H1299, 48 h
# [7] = Growth of human H1299 cells at 10 uM after 48 hrs by MTT assay; details: NCI-H1299, 48 h
SMILES,residual activity [1],residual activity [3],residual activity [4],inhibition [5],"growth, % of control at 100 µM [2]",IC50 (PC-3),"growth, % of control at 1 µM [6]","growth, % of control at 10 µM [7]"
O=C(CCl)Nc1ccc2c(c1NC(=O)c1ccco1)C(=O)c1ccccc1C2=O,2%,2%,84%,inactive,2%,2.44 µM,80%,0%
O=C(CCl)Nc1ccc2c(c1NC(=O)c1ccccc1F)C(=O)c1ccccc1C2=O,5%,2%,105%,inactive,0%,> 20 µM,78%,2%
O=C(CCl)Nc1ccc2c(c1NC(=O)CSc1ccccc1)C(=O)c1ccccc1C2=O,3%,0%,80%,inactive,0%,5.39 µM,88%,5%
COc1cccc2c1C(=O)c1c(O)c3c(c(O)c1C2=O)C[C@@](O)(C(=O)CO)C[C@@H]3O[C@H]1C[C@H](N)[C@H](O)[C@H](C)O1 [DOXORUBICIN],,,,,,0.25 µM,,
O=C(CCCCl)Nc1ccc2c(c1NC(=O)CCCCl)C(=O)c1ccccc1C2=O,92%,15%,113%,inactive,19%,3.94 µM,103%,79%
O=C(CCl)Nc1ccc2c(c1NC(=O)c1cccc(C(F)(F)F)c1)C(=O)c1ccccc1C2=O,4%,0%,99%,inactive,3%,5.68 µM,94%,5%
Nc1c(NC(=O)CCl)ccc2c1C(=O)c1ccccc1C2=O,13%,13%,15%,inactive,0%,1.65 µM,8%,0%
O=C(CCl)Nc1ccc2c(c1NC(=O)c1cccs1)C(=O)c1ccccc1C2=O,3%,2%,5%,inactive,0%,2.64 µM,0%,2%
O=C(CCl)Nc1ccc2c(c1NC(=O)CCl)C(=O)c1ccccc1C2=O,13%,13%,15%,inactive,0%,1.19 µM,8%,0%
Cc1cc(C(=O)Nc2c(NC(=O)CCl)ccc3c2C(=O)c2ccccc2C3=O)c(C)o1,2%,0%,81%,inactive,0%,4.31 µM,96%,2%
O=C(CCl)Nc1ccc2c(c1NC(=O)c1ccccc1Cl)C(=O)c1ccccc1C2=O,5%,1%,81%,inactive,0%,3.09 µM,101%,6%
O=C(CCl)Nc1ccc2c(c1NC(=O)c1ccno1)C(=O)c1ccccc1C2=O,4%,1%,92%,inactive,0%,3.78 µM,105%,3%
O=C(CCl)Nc1ccc2c(c1NC(=O)COc1ccccc1)C(=O)c1ccccc1C2=O,72%,4%,82%,inactive,4%,> 20 µM,101%,66%
O=C1c2c(O)ccc(O)c2C(=O)c2c(NCCNCCO)ccc(NCCNCCO)c21 [MITOXANTRONE],,,,,,0.29 µM,,

# Continued, in another order:
residual activity [1],residual activity [3],residual activity [4],inhibition [5],SMILES,"growth, % of control at 100 µM [2]",IC50 (PC-3),"growth, % of control at 1 µM [6]","growth, % of control at 10 µM [7]"
0%,0%,98%,inactive,Cc1ccccc1C(=O)Nc1c(NC(=O)CCl)ccc2c1C(=O)c1ccccc1C2=O,0%,3.67 µM,73%,0%
70%,8%,85%,inactive,Cc1ccc(C(=O)Nc2c(NC(=O)CN3CCCCC3)ccc3c2C(=O)c2ccccc2C3=O)cc1,10%,> 20 µM,86%,70%
79%,19%,87%,inactive,Cc1ccc(C(=O)Nc2c(NC(=O)CN3CCN(c4ncccn4)CC3)ccc3c2C(=O)c2ccccc2C3=O)cc1,59%,> 20 µM,102%,91%
76%,10%,100%,inactive,Cc1ccc(C(=O)Nc2c(NC(=O)CN(C)CC3OCCO3)ccc3c2C(=O)c2ccccc2C3=O)cc1,3%,1.46 µM,104%,88%
94%,15%,96%,inactive,O=C(CCl)Nc1ccc2c(c1NC(=O)c1ccccc1)C(=O)c1ccccc1C2=O,5%,0.95 µM,101%,83%
88%,15%,93%,inactive,Cc1ccc(C(=O)Nc2c(NC(=O)CN3CCN(c4ccccc4)CC3)ccc3c2C(=O)c2ccccc2C3=O)cc1,23%,> 20 µM,80%,76%
11%,22%,94%,inactive,Cc1ccc(C(=O)Nc2c(NC(=O)CN(C)CCc3ccccn3)ccc3c2C(=O)c2ccccc2C3=O)cc1,1%,6.68 µM,90%,46%
0%,0%,116%,inactive,Cc1cccc(C(=O)Nc2c(NC(=O)CCl)ccc3c2C(=O)c2ccccc2C3=O)c1,0%,3.79 µM,72%,0%
8%,6%,85%,inactive,O=C(CCl)Nc1ccc2c(c1NC(=O)c1ccc(C(F)(F)F)cc1)C(=O)c1ccccc1C2=O,0%,6.67 µM,86%,6%
64%,9%,97%,inactive,Cc1ccc(C(=O)Nc2c(NC(=O)CN3CCN(c4ccccn4)CC3)ccc3c2C(=O)c2ccccc2C3=O)cc1,6%,> 20 µM,105%,100%
54%,3%,98%,inactive,Cc1ccc(C(=O)Nc2c(NC(=O)CN3CCOCC3)ccc3c2C(=O)c2ccccc2C3=O)cc1,15%,> 20 µM,81%,56%
6%,4%,98%,inactive,O=C(CCl)Nc1ccc2c(c1NC(=O)c1ccc(Cl)cc1)C(=O)c1ccccc1C2=O,4%,> 20 µM,92%,5%
72%,12%,88%,inactive,Cc1ccc(C(=O)Nc2c(NC(=O)CN3CCSCC3)ccc3c2C(=O)c2ccccc2C3=O)cc1,20%,19.1 µM,85%,69%
